Results from ChEMBL document CHEMBL5712071, “BET bromodomain protein inhibition is a therapeutic option for medulloblastoma” (Oncotarget, 2013).
Active and inactive are the calls of the source.

Columns and labels:
HD-MB03 [1] = assay: Anti-proliferative activity against human HD-MB03 cells assessed as reduction in cell viability incubated for 72 hrs by MTT assay; assay type: functional, cell-based; conditions: HD-MB03, 72 h
In short: (§1)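 Cells seeded in triplicate at 2 × 10^3 per well and allowed to adhere for 24h. JQ1 was given as serial dilutions in full medium, 1nM-6µM, from a 10 mM DMSO stock. Viability was read by MTT at each time point and IC50 derived from dose-response curves. Culture media were RPMI 1640/10% FCS for HD-MB3 (plus 1% NEAA), ONS-76, Daoy and UW-228, and EMEM/10% FCS for D-283 and D-341.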

UW228 [2] = assay: Anti-proliferative activity against human UW228 cells assessed as reduction in cell viability incubated for 72 hrs by MTT assay; assay type: functional, cell-based; conditions: UW228, 72 h; in short: as §1
D341 cell line [3] = assay: Anti-proliferative activity against human D341 cells assessed as reduction in cell viability incubated for 120 hrs by MTT assay; assay type: functional, cell-based; conditions: D341, 120 h; in short: as §1
D283 Med [4] = assay: Anti-proliferative activity against human D283 cells assessed as reduction in cell viability incubated for 120 hrs by MTT assay; assay type: functional, cell-based; in short: as §1
UW228 [5] = assay: Induction of apoptosis in human UW228 cells assessed as increase in population of cells in sub-G1 phase at 500 nM incubated for 72 hrs by ELISA; assay type: functional, cell-based
In short: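 Cell death ELISA on ONS-76 or UW-228 cells seeded 2 × 10^3 per well in triplicate and allowed 24h to adhere. Treated with 500 nM JQ1 or DMSO for 72h, then apoptotic cell death measured by Cell Death Detection ELISA per kit protocol. Experiments repeated at least 3 times.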

D341 cell line [6] = assay: Induction of apoptosis in human D341 cells assessed as increase in population of cells in G1 phase at 500 nM incubated for 72 hrs by ELISA; assay type: functional, cell-based
ONS-76 [7] = assay: Induction of apoptosis in human ONS-76 cells assessed as increase in population of cells in G1 phase at 500 nM incubated for 72 hrs by ELISA; assay type: functional, cell-based
D283 Med [8] = assay: Induction of apoptosis in human D283 cells assessed as increase in population of cells in sub-G1 phase at 500 nM incubated for 72 hrs by flow cytometry; assay type: functional, cell-based
In short: (§2)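 Cells were cultured with 500 nM JQ1 or DMSO control, trypsinised and washed 3 times in PBS. DNA was stained with propidium iodide for 15 min and DNA content analysed by flow cytometry to give G1 and sub-G1 fractions.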

UW228 [9] = assay: Induction of apoptosis in human UW228 cells assessed as increase in population of cells in sub-G1 phase at 500 nM incubated for 72 hrs by flow cytometry; assay type: functional, cell-based
In short: (§3)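 PI flow cytometry: cells seeded in triplicate, adhered 24h, then exposed to 500 nM JQ1 or DMSO control (methods give 48h culture, legend gives 72h). Harvested by trypsin, washed 3 times in PBS, stained with propidium iodide 15 min, DNA content read by flow cytometry. Sub-G1 fraction taken as apoptotic. Experiments repeated at least 3 times.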

HD-MB03 [10] = assay: Induction of apoptosis in human HD-MB03 cells assessed as increase in population of cells in sub-G1 phase at 500 nM incubated for 72 hrs by flow cytometry; assay type: functional, cell-based; in short: as §3
D283 Med [11] = assay: Induction of apoptosis in human D283 cells assessed as increase in population of cells in G1 phase at 500 nM incubated for 72 hrs by flow cytometry; assay type: functional, cell-based; in short: as §2
ONS-76 [12] = assay: Induction of apoptosis in human ONS-76 cells assessed as increase in population of cells in G1 phase at 500 nM incubated for 72 hrs by flow cytometry; assay type: functional, cell-based
HD-MB03 [13] = assay: Induction of apoptosis in human HD-MB03 cells assessed as increase in population of cells in G1 phase at 500 nM incubated for 72 hrs by flow cytometry; assay type: functional, cell-based; in short: as §2
Daoy = assay: Induction of senescence in human Daoy cells assessed as increase in population of cells in G1 phase at 500 nM incubated for 72 hrs by fluorometric SA-beta-gal activity assay; assay type: functional, cell-based
In short: (§4)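 Senescence read as fluorometric SA-β-gal activity. Cells seeded 2 × 10^3 per well in triplicate and allowed 24h to adhere, then exposed to 500 nM JQ1 or DMSO control for 72h. Assayed per kit protocol. Experiments repeated at least 3 times.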

D283 Med [14] = assay: Induction of senescence in human D283 cells assessed as increase in population of cells in G1 phase at 500 nM incubated for 72 hrs by fluorometric SA-beta-gal activity assay; assay type: functional, cell-based; in short: as §4
HD-MB03 [15] = assay: Antiproliferative activity against human HD-MB03 cells at 500 nM incubated for 72 hrs by BrdU ELISA method; assay type: functional, cell-based
In short: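 Cells seeded in triplicate at 2 × 10^3 per well with 24h adherence, then treated with 500 nM JQ1 or DMSO control for 72h. Proliferation was measured by BrdU incorporation ELISA. Experiments were run independently at least 3 times.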

HD-MB03 [16] = assay: Anti-proliferative activity against human HD-MB03 cells expressing dominant-negative TP53 mutant assessed as reduction in cell viability at 1 to 6000 nM incubated for 72 hrs by MTT assay; assay type: functional, cell-based; conditions: dose 1-6000 nM
In short: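 HD-MB3 was stably transfected with pMSCV-puro-p53DD and selected in 2 μg/mL puromycin. Cells were seeded in triplicate at 2 × 10^3 per well with 24h adherence, then exposed to serially diluted JQ1 in full medium for 72h. Viability was read by MTT.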

HD-MB03 [17] = assay: Inhibition of BRD4 female athymic (nu/nu) mouse xenografted with human HD-MB03 cells as reduction in MYC mRNA expression in tumor at 50 mg/kg, ip administered at 0, 12, 24 and 36 hrs over 2-day course by RT-PCR analysis; assay type: functional, organism-based
In short: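 Same flank HD-MB3 xenografts in female nu/nu mice. Given 4 i.p. doses of JQ1 50 mg/kg (or DMSO) at 0, 12, 24 and 36h; tumours excised 4h after the last dose and snap-frozen. MYC measured by RT-PCR (mean ± S.D.) or western blot with β-actin loading control, 3 tumours per group.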

HD-MB03 [18] = assay: Induction of apoptosis in female athymic (nu/nu) mouse xenografted with human HD-MB03 cells as increase in expression of cleaved caspase 3 in tumor at 50 mg/kg, ip administered at 0, 12, 24 and 36 hrs over 2-day course by immunohistochemistry; assay type: functional, organism-based
In short: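 Nu/nu mice bearing subcutaneous HD-MB3 tumours received JQ1 50 mg/kg ip or DMSO at 0, 12, 24 and 36 h and were killed 4 h after the last dose, 3 tumours per group. Formalin-fixed 5µm sections underwent pH 6.0 antigen retrieval for 20 min at 100°C, then cleaved caspase 3 immunostaining (1:200) with quantification of positive cells.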

[19] = target: Bromodomain-containing protein 4 (Homo sapiens) (UniProt O60885); conditions: D341 cell line, dose 500.0 nM, time 24.0 hrs
[20] = target: Bromodomain-containing protein 4 (Homo sapiens) (UniProt O60885); conditions: UW228, dose 500.0 nM, time 72.0 hrs
[21] = target: Bromodomain-containing protein 4 (Homo sapiens) (UniProt O60885); conditions: HD-MB03, dose 500.0 nM, time 6-24 hrs

Cc1sc2c(c1C)C(c1ccc(Cl)cc1)=N[C@@H](CC(=O)OC(C)(C)C)c1nnc(C)n1-2
316 nM: IC50 (D283 Med [4])
active: Activity (UW228 [5]) | Activity (D341 cell line [6]) | Activity (ONS-76 [7]) | Activity (D283 Med [8]) | Activity (UW228 [9]) | Activity (HD-MB03 [10]) | Activity (D283 Med [11]) | Activity (ONS-76 [12]) | Activity (HD-MB03 [13]) | Activity (Daoy) | Activity (D283 Med [14]) | Activity (HD-MB03 [15]) | inhibition (HD-MB03 [17]) | Activity (HD-MB03 [18]) | inhibition [19] | inhibition [20] | inhibition [21]
269 nM: IC50 (D341 cell line [3])
78 nM: IC50 (HD-MB03 [1])
> 1000 nM: IC50 (UW228 [2])
inactive: Activity (HD-MB03 [16])
